# About 950 (0.26%) of roughly 360,000 compounds were called active.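 Rule for the calls: active = inhibition above a per-plate limit, mean inhibition of low control wells plus 3 SD (cut at about 25% in these data); inactive = the rest.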 The sample as a whole holds a higher share of actives than the screen did.
# Molecular target: ADP-ribosylation factor GTPase-activating protein 1 (Rattus norvegicus) (UniProt Q62848)
# Assay: inhibitors of rat ARFGAP1 GAP activity, primary screen, biochemical, fluorescence polarization, GDP tracer (AID 651572)
# Conditions: Arfgap1-stimulated ARF1 GTP hydrolysis, GDP FP detection; at 16.5 µM; hits give high values
# In short: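 Material: truncated rat Arfgap1 GAP domain; Incubation: compound-enzyme preincubation 20 min, reaction 120 min, detection 60 min, 25 °C; Read-out: percent inhibition of Arfgap1-stimulated GTP hydrolysis; Technique: FP, GDP Alexa 633 tracer displaced from anti-GDP antibody, 620/688 nm; Controls: No-Arfgap1 wells (100%) versus DMSO full-reaction wells (0%); Replication: single well per compound.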
# Chain of ADP-ribosylation factor GTPase-activating protein 1 (Rattus norvegicus) (Q62848 1-136 limits assumed): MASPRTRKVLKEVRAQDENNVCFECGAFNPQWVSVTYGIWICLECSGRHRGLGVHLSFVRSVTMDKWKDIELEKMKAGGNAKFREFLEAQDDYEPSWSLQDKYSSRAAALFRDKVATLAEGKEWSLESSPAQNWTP
row,SMILES,inhibition
1,O=C(NCc1ccccc1)[C@@H]1CCCN1C(=O)[C@H]1CCCN1C(=O)c1cccc(Cl)c1,9.96% (inactive)
2,COC(=O)c1cc2c(c3c4ccccc4n(S(=O)(=O)c4cccc(C)c4)c13)C(=O)N(Cc1ccccc1)C2,46.8% (active)
3,COc1ccc(C)cc1NC(=O)CSc1ccc(Cl)cc1,-5.43% (inactive)
4,CC(C)CNc1cccc2c1S(=O)(=O)N[C@H](CC(C)C)CO2,2.08% (inactive)
5,Cc1cc(NCCc2c[nH]c3ccccc23)ccc1Oc1cccnc1,4.98% (inactive)
6,CCc1ccc(C2=CC(=O)CC(C)(C)C2=O)cc1,5.54% (inactive)
7,Cc1ccccc1C(=O)N[C@H](C(=O)N1CCC[C@H]1C(=O)NCc1ccccc1)C(C)C,-4.95% (inactive)
8,CCCCCCCCN1C(=O)[C@@H](CC(=O)NCc2ccc(C)o2)C[C@@]2(C(=O)OC)C1=C[C@H](C(C)(C)C)O[C@@H]2C,13.1% (inactive)
9,Cc1ccc2nc(SCC(=O)N3CCN(c4ccccc4)CC3)nc(=O)n2c1,22.7% (inactive)
10,COC(=O)C(C(=O)OC)c1ccccc1NS(=O)(=O)c1cccc2ccccc12,-11.2% (inactive)
11,CCOC(=O)c1ccc(NC(=O)c2c(NCc3ccccc3)[nH]c(=O)[nH]c2=O)cc1,-10.9% (inactive)
12,Cc1ccc(N)cc1CN1CCN(c2ncc(Cc3ccccc3)cn2)CC1,-5.78% (inactive)
13,Nc1ccn([C@@H]2O[C@H](C(=O)N[C@H]3CCCCNC3=O)[C@@H](O)[C@H]2O)c(=O)n1,-7.26% (inactive)
14,O=C(CN1CCN(c2ccc(Cl)cc2)CC1)NCc1cccs1,-5.05% (inactive)
15,COC(=O)c1c(-c2ccc(OC)cc2)c2c(c3c4cc(OC)ccc4n(S(=O)(=O)c4ccc(F)cc4)c13)C(=O)N(C)C2,-3.49% (inactive)
16,C=CCN=C1NC(c2ccccc2)C(C(=O)OC)=C(C)N1Cc1ccc(C(F)(F)F)cc1 (configuration not stated),7.52% (inactive)
17,Cc1ccc2nc(SCC(=O)Nc3cccc4ccccc34)nc(=O)n2c1,8.63% (inactive)
18,CC(=O)c1cccc(-c2cnc3c(NC=O)cc(-c4ccccc4Oc4ccccc4)cn23)c1,-2.03% (inactive)
19,CCCCCCCCN1C(=O)[C@@H](CC(=O)NCCCC)C[C@@]2(C(=O)OC)C1=C[C@H](C(C)(C)C)O[C@@H]2C,3.82% (inactive)
20,O=C(O)c1ccc(S(=O)(=O)N2CCOCC2)o1,-3.82% (inactive)
21,CC(C)[C@H]1COCCS(=O)(=O)N1Cc1ccccc1-c1cccc2c1sc1ccccc12,-9.36% (inactive)

row,SMILES,inhibition
1,COc1ccc(-c2ccccc2C2Cc3nnccc3CN2C(=O)Nc2ccccc2)cc1 (configuration not stated),0.85% (inactive)
2,COC(=O)C1=C(C)N(Cc2ccccc2C(F)(F)F)C(=NCc2ccc(OC)cc2)NC1c1cccc(C(F)(F)F)c1 (configuration not stated),10.9% (inactive)
3,COC(=O)CSc1ncnc2c1cnn2-c1ccc(C)cc1C,8% (inactive)
4,C#CCN([C@@H](C)C(=O)OCC)S(=O)(=O)c1ccc(Br)cc1F,-5.91% (inactive)
5,CN(CC(=O)Nc1cccc(F)c1)C(=O)CC1CCCC1,-2.56% (inactive)
6,Cc1[nH]nc2c1C(c1ccc(Br)cc1)NC2=O (configuration not stated),2.74% (inactive)
7,COc1ccccc1OCC(=O)OCn1c(SC)nnc(C)c1=O,25.6% (active)
8,CC(C)CCSc1ncnc2c1oc1nc3c(cc12)COC(C)(C)C3,28.1% (active)
9,Cc1ccc2nc(-c3ccc(CN4CCC(n5cc(-c6ccccc6)[nH]c5=O)CC4)cc3)c(-c3ccccc3)nc2c1,8.03% (inactive)
10,C=CC[C@]12C[C@@]3(O[C@H](c4ccc(C(F)(F)F)cc4)N=C3C[C@H](c3ccc(OC)cc3)[C@H]1C)N(C1CCN(Cc3ccccc3)CC1)C2=O,4.67% (inactive)
11,CC(C)CNc1cccc2c1S(=O)(=O)N[C@H](C)CO2,1.59% (inactive)
12,NC(c1csc(NC(=O)Nc2cccc(C(F)(F)F)c2)n1)C1CCCCC1 (configuration not stated),10.7% (inactive)
13,O=C(CN1CCN(c2ccccn2)CC1)NCc1cccs1,19.2% (inactive)
14,Cc1ccc(NC(=O)c2ccc(Oc3ncccn3)cc2)cc1,25.6% (active)
15,CC(=O)C1=C(C)N(Cc2ccc(Cl)cc2)C(=S)NC1c1ccc(F)cc1 (configuration not stated),-8.75% (inactive)
16,COC(=O)[C@]12C[C@H](CC(=O)NCCC(C)C)C(=O)N(CCc3ccc(OC)c(OC)c3)C1=C[C@H](C(C)(C)C)O[C@@H]2C,6.73% (inactive)
17,O=C(NCc1ccccc1)[C@@H]1CCCN1C(=O)[C@@H](NS(=O)(=O)c1ccc(F)cc1F)C1CCCCC1,2.51% (inactive)
18,O=C(NCCCN1CCOCC1)c1cnn2c(-c3ccccc3)cc(-c3ccccc3)nc12,-2.5% (inactive)
19,Cc1ccc(NC(=O)N2c3ccccc3SC2c2ccco2)c(C)c1 (configuration not stated),-11.2% (inactive)
20,Cc1ccc2nc(N3C(=O)C(O)=C(C(=O)c4ccco4)C3c3cccc(O)c3)sc2c1 (configuration not stated),28.5% (active)
21,O=S1(=O)c2c(cccc2N2CCCCC2)O[C@H](COCc2ccccc2)CN1C1CC1,0.4% (inactive)

row,SMILES,inhibition
1,C[C@H](O)[C@@H]1C(=O)N2CCc3c([nH]c4c(-c5ccc6c(c5)OCO6)cccc34)[C@@H]2C[C@@H]1N(C)C(=O)c1ccco1,1.71% (inactive)
2,COC(=O)N1Cc2ccnnc2CC1c1ccccc1Br (configuration not stated),0.38% (inactive)
3,CCN1C(=O)N[C@@H]2C[C@H](C(=O)N3CCCC3)[C@H](C)[C@H](c3ccccc3)C[C@@H]21,-0.64% (inactive)
4,N#Cc1ccc(OCCCN2CCC(C(O)(c3ccccc3)c3ccccc3)CC2)c(F)c1,-2.6% (inactive)
5,Cc1ccc(C)c(CN2CCC(CNC(=O)C3CCCN(c4ncnc5c4nc4n5CCCCC4)C3)CC2)c1 (configuration not stated),1.05% (inactive)
6,O=C(Nc1cccc(-c2nc3ccccc3[nH]2)c1)c1ccc(C(=O)Nc2cccc(-c3nc4ccccc4[nH]3)c2)cc1,47.5% (active)
7,COC(=O)c1cc2c(c3c4cc(F)ccc4n(S(=O)(=O)c4ccccc4)c13)C(=O)N(Cc1ccccc1OC)C2,-6.31% (inactive)
8,c1ccc(-c2cc(-c3nnc4sc(-c5ccccn5)nn34)[nH]n2)cc1,37.4% (active)
9,COc1cccc(CNC(=O)[C@H]2CCCN2C(=O)[C@H]2CCCN2C(=O)c2cc(F)cc(F)c2)c1,9.87% (inactive)
10,CCCCCCCCN1C(=O)[C@@H](CC(=O)NCc2ccccc2)C[C@@]2(C(=O)OC)C1=C[C@H](C(C)(C)C)O[C@@H]2C,1.82% (inactive)
11,COc1cccc(CNc2nc(NCc3cccs3)nc3ccsc23)c1,2.65% (inactive)
12,COC(=O)[C@]12C[C@H](CC(=O)N3CCN(C(=O)C4CC4)CC3)C(=O)N(Cc3ccc4c(c3)OCO4)C1=C[C@H](C(C)(C)C)O[C@@H]2C,11.2% (inactive)
13,COC(=O)[C@]12C[C@H](CC(=O)NCc3cccc(C(F)(F)F)c3)C(=O)N(Cc3ccc4c(c3)OCO4)C1=C[C@H](COCc1ccccc1)O[C@@H]2C,5.08% (inactive)
14,CCCCCCCCN1C(=O)[C@@H](CC(=O)N2CCN(C(=O)OCC)CC2)C[C@@]2(C(=O)OC)C1=C[C@H](C1CCCC1)O[C@@H]2C,-12.9% (inactive)
15,O=C(N[C@H](Cc1ccccc1)C(=O)N1CCCN(Cc2cccs2)CC1)[C@H]1O[C@@H](n2ccc(=O)[nH]c2=O)[C@H](O)[C@@H]1O,17.7% (inactive)
16,O=C(NC1CCCCC1)c1ccc(CNc2c(N3CCOCC3)c(=O)c2=O)cc1,26.4% (active)
17,C=CCN=C1NC(c2cccc(C(F)(F)F)c2)C(C(=O)OC)=C(C)N1C (configuration not stated),-13.8% (inactive)
18,O=C(O)c1ccc(COc2c(F)c(F)cc(F)c2F)o1,5.24% (inactive)
19,CC(=O)C1=C(C)N(Cc2ccccc2)C(=S)NC1c1cccc(Br)c1 (configuration not stated),20.9% (inactive)
20,CCn1c(SCc2cc(=O)n3ccsc3n2)nc2ccccc21,26.2% (active)
21,COC(=O)C1=C(C)N(Cc2cccc(C(F)(F)F)c2)C(=NCc2ccccc2)NC1c1ccccc1C(F)(F)F (configuration not stated),18.8% (inactive)

row,SMILES,inhibition
1,Nc1[nH]c(C(=O)c2ccccc2)c(-c2ccc(Cl)cc2Cl)c1C(=O)c1ccccc1,-3.18% (inactive)
2,Cn1c(=O)[nH]c(=O)c2c1nc(N1CCN(C(c3ccccc3)c3ccccc3)CC1)n2CCO,-3.12% (inactive)
3,CC(C)C[C@H](NC(=O)CC1CCCC1)C(=O)N1CCC[C@H]1C(=O)NCc1ccccc1,2.12% (inactive)
4,Clc1cccc2c1C1CC2CCN1Cc1ccccc1 (configuration not stated),1.92% (inactive)
5,Cc1ccc(-n2ncc3c2ncn2nc(-c4ccco4)nc32)c(C)c1,44.3% (active)
6,CN(C)CCNC(=O)c1ccc(-c2cn3c(-c4ccc(Oc5ccccc5)cc4)cnc3cn2)cc1,40.4% (active)
7,COc1ccccc1Cc1c(-c2ccc(F)cc2)nc2ccc(C)cn12,4.94% (inactive)
8,CCC(=C/c1sc2ccc3ccccc3c2[n+]1C)/C=C1\Sc2ccc3ccccc3c2N1C,39.3% (active)
9,Cc1cc2c(nc1C)CCCN2C,-0.08% (inactive)
10,CC1CCN(C(=O)c2ncn3c2C(=O)N[C@@H](C)C3)CC1,5.31% (inactive)
11,C[C@H](O)[C@@H]1CN2CCc3ccc(-c4ccc5c(c4)OCO5)cc3[C@@H]2C[C@@H]1N(C)C(=O)C1CCCCC1,-7.53% (inactive)
12,O=C(NCc1ccccc1)[C@H]1CCCN1C(=O)[C@H]1CCCN1C(=O)N1CCOCC1,-1.77% (inactive)
13,O=C(O)CSCc1ccc(C(=O)O)o1,25.2% (active)
14,O=C(NCc1ccccc1)[C@H]1CCCN1C(=O)[C@@H]1CCCN1C(=O)c1ccc(Cl)cc1Cl,11.1% (inactive)
15,Cc1cc(OC(=O)NCCc2ccc(F)cc2)ccc1F,17% (inactive)
16,Cc1nnc(SCCCn2c(N3CCCCC3)nc3c2c(=O)[nH]c(=O)n3C)s1,-8.33% (inactive)
17,CN(C)CCNC(=O)c1cccc(-c2cnc3c(NC=O)cc(-c4cccc(C(F)(F)F)c4)cn23)c1,5.54% (inactive)
18,COc1ccc(C(CNC(=O)c2cccc(NS(=O)(=O)c3ccc(C)c(F)c3)c2)N2CCCC2)cc1 (configuration not stated),16.5% (inactive)
19,COc1ccccc1-c1ccc([C@@H]2C[C@H]3[C@H](CON3C)CN2S(=O)(=O)c2cc(Cl)cc(Cl)c2)cc1,5.63% (inactive)
